Measurements reported in ChEMBL document CHEMBL1255303, “In vitro and in vivo antifungal activities of T-2307, a novel arylamidine” (2008).
Converted amounts (≈) assume the structure as drawn. The source made the active and inactive calls. The calls are words filed in the database; no cut-off is given here. Starred links: 1 amine or outer side, 2 acyl side, 3 side chain; linkers in the order of their positions; H or OH if unused. Positions of bridges follow the written chain, without caps; N, C: chain ends. Non-standard residues stand in square brackets, D forms with d. Residues, ends and D or L forms follow the SMILES beside them. *: point of attachment. hTyr(3S-OH,4S-OH,3'-OSO3H) = N[C@H](C(=O)O)[C@H](O)[C@@H](O)c1ccc(O)c(OS(=O)(=O)O)c1; Orn(4R-OH,5R-OH) = O=C([C@H](C[C@@H](O)[C@@H](O)N[*:3])N[*:1])[*:2]; Pro(3S-OH,4S-Me) = C[C@H]1CN[C@H](C(=O)O)[C@H]1O; X1 = CCCCCOc1ccc(-c2cc(-c3ccc(C(=O)*)cc3)no2)cc1; Gln(3R-OH) = NC(=O)C[C@@H](O)[C@H](N)C(=O)O; Hyp = O=C(O)[C@@H]1C[C@@H](O)CN1

What was measured:
[1] = system: Aspergillus fumigatus; test: Antifungal activity against Aspergillus fumigatus IFM 49895 after 48 hrs by broth microdilution method; format: functional; conditions: IFM 49895, 48 h
Outline: (§1)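 CLSI M27-A2 (yeasts) / M38-A (moulds) broth microdilution in RPMI 1640 buffered to pH 7.0 with 0.165 M MOPS. Malassezia furfur got the same medium supplemented with glucose, bile salts, glycerol, glycerol monostearate and Tween 20. Final inoculum 0.65 × 10^3–2.5 × 10^3 CFU/ml for yeasts and 0.87 × 10^4–3.8 × 10^4 CFU/ml for filamentous fungi. Incubation at 35°C except M. racemosus and F. solani, which were held at 30°C.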

[2] = system: Aspergillus nidulans; test: Antifungal activity against Aspergillus nidulans NBRC 33017 after 48 hrs by broth microdilution method; format: functional; conditions: NBRC 33017, 48 h; outline: as §1
[3] = system: Candida albicans; test: Antifungal activity against Candida albicans clinical isolates after 48 hrs by broth microdilution method; format: functional
Outline: (§2)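 Clinical isolates from Japanese hospitals or culture collections were tested by broth microdilution in RPMI 1640-MOPS. Inoculum was 0.57 × 10^3–2.5 × 10^3 CFU/ml for yeasts and 0.4 × 10^4–3.3 × 10^4 CFU/ml for filamentous fungi. Incubation was at 35°C for about 48 h, or 72 h where footnoted. Results were summarised as MIC range, MIC50 and MIC90.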

[4] = system: Nakaseomyces glabratus; test: Antifungal activity against Candida glabrata ATCC 90030 after 48 hrs by broth microdilution method; format: functional; conditions: ATCC 90030, 48 h; outline: as §1
[5] = system: Aspergillus flavus; test: Antifungal activity against Aspergillus flavus NBRC 6343 after 48 hrs by broth microdilution method; format: functional; conditions: NBRC 6343, 48 h; outline: as §1
[6] = system: Candida albicans; test: Antifungal activity against Candida albicans ATCC 10261 after 48 hrs by broth microdilution method; format: functional; conditions: ATCC 10261, 48 h; outline: as §1
[7] = system: Aspergillus terreus; test: Antifungal activity against Aspergillus terreus NBRC 33026 after 48 hrs by broth microdilution method; format: functional; conditions: NBRC 33026, 48 h; outline: as §1
[8] = system: Nakaseomyces glabratus; test: Antifungal activity against Candida glabrata clinical isolates after 48 hrs by broth microdilution method; format: functional; outline: as §2
[9] = system: Meyerozyma guilliermondii; test: Antifungal activity against Candida guilliermondii clinical isolates after 48 hrs by broth microdilution method; format: functional; outline: as §2
[10] = system: Candida albicans; test: Antifungal activity against Candida albicans ATCC MYA-573 after 47 hrs by broth microdilution method; format: functional; conditions: ATCC MYA-573, 47 h
Outline: (§3)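 Fluconazole-resistant or susceptible-dose-dependent ATCC C. albicans strains were tested by CLSI M27-A2 broth microdilution in RPMI 1640–0.165 M MOPS, pH 7.0, with a final inoculum of 1.1–1.5 × 10^3 CFU/ml at 35°C for about 47 h. MIC was the lowest concentration with a prominent (~50%) turbidity decrease relative to growth control; amphotericin B was read at complete inhibition.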

[11] = system: Candida albicans; test: Antifungal activity against Candida albicans ATCC MYA-2732 after 47 hrs by broth microdilution method; format: functional; conditions: ATCC MYA-2732, 47 h
Outline: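 Fluconazole-resistant or susceptible-dose-dependent C. albicans ATCC strains were tested by broth microdilution in RPMI 1640-MOPS. Inoculum was 1.1 × 10^3–1.5 × 10^3 CFU/ml, with incubation at 35°C for about 47 h. Yeast MIC was read as about 50% turbidity decrease relative to growth control, except amphotericin B, read at complete inhibition.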

[12] = system: Candida parapsilosis; test: Antifungal activity against Candida parapsilosis NBRC 10219 after 48 hrs by broth microdilution method; format: functional; conditions: Lodderomyces parapsilosis, NBRC 10219, 48 h
Outline: (§4)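 CLSI M27-A2 (yeasts) or M38-A (A. fumigatus) broth microdilution in RPMI 1640 buffered to pH 7.0 with 0.165 M MOPS. Final inocula were 0.65–2.5 × 10^3 CFU/ml for yeasts and 0.87–3.8 × 10^4 CFU/ml for filamentous fungi. Incubation was at 35°C for about 48 h (72 h for C. neoformans). MIC was the lowest concentration giving a prominent (~50%) turbidity drop versus growth control; amphotericin B required complete inhibition.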

[13] = system: Aspergillus fumigatus; test: Antifungal activity against Aspergillus fumigatus TIMM 0063 after 48 hrs by broth microdilution method; format: functional; conditions: TIMM 0063, 48 h; outline: as §1
[14] = system: Candida albicans; test: Antifungal activity against Candida albicans TIMM 1623 infected ICR mouse after 6 days; format: functional; conditions: TIMM 1623, 144 h
Outline: (§5)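 Male ICR mice, 4 weeks old and SPF, were made neutropenic with intraperitoneal cyclophosphamide. The schedule was 200 mg/kg on day −3 (day −4 for Cryptococcus) plus 100 mg/kg on day +1. Infection was by tail-vein injection of 0.2 ml suspension: C. albicans 3.0 × 10^4, C. neoformans 9.1 × 10^4, A. fumigatus conidia 8.4 × 10^4 CFU/mouse. Drugs were given subcutaneously once daily for 7 days from 2 h post-infection; controls received saline. Groups had 8–10 mice.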

[15] = system: Aspergillus niger; test: Antifungal activity against Aspergillus niger NBRC 33023 after 48 hrs by broth microdilution method; format: functional; conditions: NBRC 33023, 48 h; outline: as §1
[16] = system: Malassezia furfur; test: Antifungal activity against Malassezia furfur NBRC 0656 after 48 hrs by broth microdilution method; format: functional; conditions: NBRC 0656, 48 h; outline: as §1
[17] = system: Aspergillus fumigatus; test: Antifungal activity against Aspergillus fumigatus IFM 46895 infected ICR mouse assessed as delay in mortality of mouse at 1 mg/kg after 6 days; format: functional, organism-based; parameters: dose 1 mg/kg; outline: as §5
[18] = system: Candida albicans; test: Antifungal activity against Candida albicans ATCC MYA-1003 after 47 hrs by broth microdilution method; format: functional; conditions: ATCC MYA-1003, 47 h; outline: as §3
[19] = system: Aspergillus fumigatus; test: Antifungal activity against Aspergillus fumigatus ATCC 16424 after 48 hrs by broth microdilution method; format: functional; conditions: ATCC 16424, 48 h; outline: as §4
[20] = system: Mucor racemosus; test: Antifungal activity against Mucor racemosus NBRC5403 after 24 hrs by broth microdilution method; format: functional; conditions: NBRC5403, 24 h
[21] = system: Candida tropicalis; test: Antifungal activity against Candida tropicalis IFO 1400 after 48 hrs by broth microdilution method; format: functional; conditions: IFO 1400, 48 h; outline: as §1
[22] = system: Cryptococcus neoformans; test: Antifungal activity against Cryptococcus neoformans ATCC 90113 after 72 hrs by broth microdilution method; format: functional; conditions: ATCC 90113, 72 h; outline: as §1
[23] = system: Candida albicans; test: Antifungal activity against Candida albicans ATCC 24433 after 48 hrs by broth microdilution method; format: functional; conditions: ATCC 24433, 48 h; outline: as §4
[24] = system: Candida albicans; test: Antifungal activity against Candida albicans TIMM 1623 after 48 hrs by broth microdilution method; format: functional; conditions: TIMM 1623, 48 h; outline: as §1

`CCCCCOc1ccc(-c2cc(-c3ccc(C(=O)N[C@H]4C[C@@H](O)[C@@H](O)NC(=O)[C@@H]5[C@@H](O)[C@@H](C)CN5C(=O)[C@H]([C@H](O)CC(N)=O)NC(=O)[C@H]([C@H](O)[C@@H](O)c5ccc(O)c(OS(=O)(=O)O)c5)NC(=O)[C@@H]5C[C@@H](O)CN5C(=O)[C@H]([C@@H](C)O)NC4=O)cc3)no2)cc1` [MICAFUNGIN] (X1-[Orn(4R-OH,5R-OH)]T[Hyp][hTyr(3S-OH,4S-OH,3'-OSO3H)][Gln(3R-OH)][Pro(3S-OH,4S-Me)]; lactam 1-C) was tested, and the MFC [1] was over 64 µg/mL, the MIC [1] was 0.0313 µg/mL (≈ 0.0246 µM) and the MFC [2] was over 64 µg/mL. For the same molecule, the MIC [2] was 0.0313 µg/mL (≈ 0.0246 µM), the MIC50 [3] was 0.0625 µg/mL (≈ 0.0492 µM) and the MIC90 [3] was 0.125 µg/mL (≈ 0.0984 µM). For the same molecule, the MFC [4] was 0.0313 µg/mL (≈ 0.0246 µM), the MIC [4] was 0.0313 µg/mL (≈ 0.0246 µM) and the MFC [5] was over 64 µg/mL. The MIC [5] was 0.0625 µg/mL (≈ 0.0492 µM), the MFC [6] was 0.25 µg/mL (≈ 0.197 µM) and the MIC [6] was 0.0313 µg/mL (≈ 0.0246 µM). The MFC [7] was over 64 µg/mL, the MIC [7] was 0.0313 µg/mL (≈ 0.0246 µM) and the MIC50 [8] was 0.0625 µg/mL (≈ 0.0492 µM). It also gave an MIC90 [8] of 0.0625 µg/mL (≈ 0.0492 µM), an MIC50 [9] of 1 µg/mL (≈ 0.787 µM) and an MIC90 [9] of 1 µg/mL (≈ 0.787 µM). For the same molecule, the MIC [10] was 0.0625 µg/mL (≈ 0.0492 µM), the MIC [11] was 0.125 µg/mL (≈ 0.0984 µM) and the MFC [12] was over 32 µg/mL. The MIC [12] was 2 µg/mL (≈ 1.57 µM), the MFC [13] was over 64 µg/mL and the MIC [13] was 0.0156 µg/mL (≈ 0.0123 µM). It also gave an ED50 [14] of 0.182 mg/kg, an MFC [15] of over 64 µg/mL and an MIC [15] of 0.0313 µg/mL (≈ 0.0246 µM). For the same molecule, the MFC [16] was over 64 µg/mL, the MIC [16] was over 64 µg/mL and the Activity [17] was “Active”. The MIC [18] was 0.125 µg/mL (≈ 0.0984 µM), the MFC [19] was over 64 µg/mL and the MIC [19] was 0.0313 µg/mL (≈ 0.0246 µM). The MFC [20] was over 64 µg/mL, the MIC [20] was 32 µg/mL (≈ 25.2 µM) and the MFC [21] was over 64 µg/mL. For the same molecule, the MIC [21] was 0.0625 µg/mL (≈ 0.0492 µM), the MFC [22] was over 64 µg/mL and the MIC [22] was over 64 µg/mL. The MFC [23] was 0.25 µg/mL (≈ 0.197 µM), the MIC [23] was 0.0313 µg/mL (≈ 0.0246 µM) and the MFC [24] was 4 µg/mL (≈ 3.15 µM). It also gave an MIC [24] of 0.0625 µg/mL (≈ 0.0492 µM).
